Compounds with a hit are over-represented: about 2% of the library has one in this group of screens.
T cruzi repl – inhibitors of intracellular T. cruzi growth, primary screen, luminescence, NIH3T3 host cells; 300,000 tested, 1.4% active; inhibition, % (test concentration not listed); AID 1885, 2009; T. cruzi beta-gal in NIH3T3, 90 h;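 active = mean inhibition across valid replicates above about 55%, limit read from the data; inconclusive = mean below that limit but half or more replicates reach it; inactive = mean below it, under half of replicates reach it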;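 also: signal also drops with host cell toxicity which is not excluded here; 0% = plate median of DMSO wells and 100% = zero luminescence signal; higher percent means less beta-gal luminescence so fewer parasites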
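System: mouse NIH/3T3 fibroblasts infected with β-gal-expressing T. cruzi Tulahuen C4 / Input: NIH/3T3 cells, 5,000 per well / Buffer or medium: Low-serum DMEM with 2% FBS / Probe or stimulus: 5000 reporter trypomastigotes per well / Schedule: ≥90 h infection period, 3 h prior cell attachment / Measured by: GalScreen luminescence, 60 min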
HIF act – HIF pathway transcriptional activators, primary screen, cell-based, U2OS HRE-luciferase, luminescence. U2OS HRE-luciferase reporter; normalized: DMSO 0%, desferrioxamine 100%. activation, % at 7.5 µM (by protocol). 300,000 tested, 0.32% active;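 active = mean activation of at least 10% of the iron chelator positive control signal, with at least half of replicates also reaching 10%; inconclusive = mean and replicate majority disagree about reaching 10%; inactive = mean and most replicates under 10%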
ARNT-TACC3 inh – disruptors of ARNT/TACC3 protein interaction, primary screen, biochemical, AlphaScreen, single concentration; Transforming acidic coiled-coil-containing protein 3 (Homo sapiens), Q9Y6A5; AlphaScreen His-ARNT PAS-B/GST-TACC3 binding, luminescence; TACC3 fragment carries E629A point mutation; inhibition, % at 9.99 µM; 390,000 tested, 0.66% active; AID 623870, 2012;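 active = mean inhibition of replicates at least 50% and at least half of replicates each reaching 50%; inconclusive = half or more replicates reach 50% but mean below 50%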;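 also: 0% = complete ARNT plus TACC3 wells and 100% = ARNT alone without TACC3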
AI-2 QS modul – Vibrio harveyi AI-2 quorum sensing modulators, primary screen, JMH597 strain, luminescence/OD600 ratio. Vibrio harveyi JMH597 AI-2 luminescence/OD600 ratio, 9 h; stronger effect = lower value; strain lacks LuxN and CqsS sensors; 0 = neutral-control median. activity change, % at 7.5 µM. 300,000 tested, 0.4% active. AID 2094, 2009; in the data active = activity change below about -75%, passing the limit was not always enough; inconclusive = no clear call, values can overlap the other calls;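 also: luminescence divided by OD600 gain over 9 h not by final OD600 alone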
* = called active by the depositor; ? = inconclusive; . = no result shown.

SMILES | T cruzi repl | HIF act | ARNT-TACC3 inh | AI-2 QS modul
C[C@H]1CN([C@@H](C)CO)C(=O)c2cc(NC(=O)c3ccncc3)ccc2O[C@@H]1CN(C)Cc1ccc(C(=O)O)cc1 | . | . | -2.1 | .
CCN1CCN(CC(=O)N2CCCC(C(=O)c3ccc(Oc4ccccc4)cc3)C2)CC1 (stereo not given) | 71.9* | -0.1 | 3.7 | -7.7
CCCCC(=O)/C=C/n1c(=S)oc2ccccc21 | 33.2 | 5.4 | 0.1 | -90.3*
OC(COCc1ccco1)CN1CCN(C(c2ccccc2)c2ccccc2)CC1 (stereo not given) | 22.5 | -0.4 | 2.9 | 13.8
C[C@@H]1CN([C@@H](C)CO)C(=O)c2cc(NS(=O)(=O)c3ccc(F)cc3)ccc2O[C@@H]1CN(C)Cc1ccc2c(c1)OCO2 | . | . | -2.7 | .
C[C@@H]1CN([C@@H](C)CO)C(=O)CCCn2cc(nn2)CO[C@@H]1CN(C)Cc1ccccc1 | . | . | -6.1 | .
C[C@@H](C(=O)NC1CCN(Cc2ccccc2)CC1)N1C(=O)N2CCc3c([nH]c4ccccc34)[C@@]2(C)C1=O | 59.2* | -0.2 | 23.6 | 3.1
Cc1cccc(-c2cc3nc(C)cc(C)n3n2)c1 | -0.6 | 1.2 | . | 14.9
CC(C)=NNc1ncnc2nc[nH]c12 | . | . | 72.3* | .
NC(N)=N/N=C/c1ccc(Br)cc1 | 66.6* | -0.2 | . | 13.4
CCN1CCN(CC(=O)Nc2ccc(S(=O)(=O)N3C(C)CCCC3C)cc2)CC1 (stereo not given) | 57.9* | -0.1 | 3.7 | 11.9
Cc1c(C(=O)NCc2ccc3c(c2)OCO3)oc2ccc(S(=O)(=O)N3CCC(C)CC3)cc12 | 55.8* | -1.7 | -6.5 | -0.9
O=C(C[C@@H]1C=C[C@H](NC(=O)CCN2CCCCC2)[C@@H](CO)O1)Nc1ccc(-c2ccccc2)cc1 | . | . | -23.5 | .
CC(=O)C1=C(c2ccccc2)NC(=S)NC1c1cc(Cl)c(OC(C)C)c(Cl)c1 (stereo not given) | 60.9* | 0.0 | -1.5 | 21.1
Cc1ccc(CNc2ccc3nnc(-c4ccccc4)n3n2)cc1 | -53.7 | -0.3 | -6.1 | 16.4
CCN(CC)CCN(C(=O)c1ccc(S(=O)(=O)N(C)C2CCCCC2)cc1)c1nc2ccc(OC)cc2s1 | 64.6* | -0.2 | 4.4 | 17.2
CC(=O)Cn1ncc(Br)c(Br)c1=O | 55.6* | -7.7 | 0.6 | 2.1
Cc1ccc(C(c2c(C)[nH][nH]c2=O)c2c(C)[nH][nH]c2=O)cc1 | -14.3 | -0.6 | 7.1 | 55.7
CN(C[C@@H]1[C@H](c2ccccc2)[C@@H](CO)N1C(=O)C1CCC1)C(=O)c1ccccn1 | . | . | -6.7 | .
CC(C)(C)c1ccc(C(=O)c2cn[nH]c2-c2ccccc2O)cc1 | -0.1 | 2.5 | -0.9 | -91.7*
COc1ccc(/C=N/NC(=S)Nc2cc(S(=O)(=O)N3CCOCC3)ccc2N2CCOCC2)cc1O | 2.6 | 34.9* | 3.3 | 12.8
Cc1nnc(C)c2c(C)n(C(c3ccccc3)c3ccccc3)c(C)c12 | 59.1* | -0.1 | 6.0 | 9.4
CO[C@H]1CN(C)C(=O)c2cc(NC(C)=O)ccc2OC[C@@H](C)N(Cc2cncnc2)C[C@@H]1C | . | . | -10.4 | .
O=C1C(Cl)=C(Nc2ccc(O)cc2)C(=O)c2ccccc21 | 62.7* | -4.1 | 1.4 | 15.6
NC1=NN=C(N2N=C(c3ccc(Br)cc3)CC2(O)C(F)(F)F)n2ncnc2C1 (stereo not given) | -14.3 | 0.1 | -0.2 | 3.6
SMILES | T cruzi repl | HIF act | ARNT-TACC3 inh | AI-2 QS modul
O=C(Nc1cc(F)ccc1F)N[C@H]1C=C[C@@H](CC(=O)N2CCc3ccccc3C2)O[C@@H]1CO | . | . | -5.3 | .
COc1ccc(S(=O)(=O)Nc2ccc3c(c2)C(=O)N([C@@H](C)CO)C[C@H](C)[C@@H](CN(C)S(=O)(=O)c2cn(C)cn2)OCCCC[C@H](C)O3)cc1 | . | . | -2.2 | .
CNC(=O)c1ccsc1NC(=O)c1ccc(S(=O)(=O)N2CCCc3ccccc32)cc1 | 56.7* | -0.7 | 0.2 | 2.6
CCCOc1ccc(C(=O)CCN2CCCCC2)cc1 | 8.1 | -0.1 | -10.2 | 4.9
O=C(CSC(=S)N1CCOCC1)c1cc2ccccc2oc1=O | -11.7 | -0.4 | 47.9* | 14.5
CCNc1nc(NC(C)C)nc(N(C)C#N)n1 | 8.0 | 0.1 | -1.7 | 22.6
C[C@@H]1CCCCO[C@@H](CN(C)Cc2ccncc2)[C@@H](C)CN([C@@H](C)CO)C(=O)c2cc(NC(=O)c3ccccc3)ccc2O1 | . | . | -6.2 | .
CC(=O)Nc1ccc(Nc2cc(C)nc3c(-c4ccccc4)c(C)nn23)cc1 | 47.9 | 0.4 | -17.9 | 2.1
O=C(N/N=C/c1cc(O)ccc1Br)c1cccnc1 | -27.3 | 13.6* | 85.3* | ?
CCn1cc(C(=O)NCc2ccc3c(c2)OCO3)c(=O)c2cc(F)c(N3CCN(C)CC3)cc21 | 59.7* | 0.1 | 1.4 | 2.1
NC(=S)Nc1cccc2cc3ccccc3cc12 | -15.2 | 0.6 | 7.8 | -80.1*
CCNc1nc(NCC)nc(N/N=C/c2ccc([N+](=O)[O-])o2)n1 | 46.8 | -0.6 | 19.3 | -157.5*
C=CCNC(=S)N/N=C/c1ccc(OCc2ccccc2Cl)cc1 | 64.9* | 0.8 | 0.0 | 18.7
Cc1[nH]c2ccccc2c1-c1nc2ccccc2[nH]c1=O | -13.8 | 0.7 | 0.1 | 4.4
CS(=O)(=O)N1CCc2cc(-c3csc(NC(=O)Cc4cccs4)n3)ccc21 | 60.3* | 0.0 | -0.3 | 10.0
Cc1ccccc1/C=N/Nc1ccnc2cc(Cl)ccc12 | 60.5* | -0.6 | -3.2 | 17.5
COc1ccccc1-c1ccc2c(c1)O[C@H](CN(C)C(=O)c1cccnc1)[C@@H](C)CN([C@@H](C)CO)S2(=O)=O | . | . | 3.3 | .
Cc1ccc2nc(N/N=C\c3ccc([N+](=O)[O-])o3)nc(-c3ccccc3)c2c1 | 79.9* | -0.5 | 17.9 | 0.4
Cc1ccc(C2(O)CN(c3ccccc3C)C3=[N+]2CCS3)cc1 (stereo not given) | 1.1 | 12.5* | -5.2 | 3.9
O=C(Nc1ncc(S(=O)(=O)c2ccc([N+](=O)[O-])cc2)s1)c1cccc2ccccc12 | 57.8* | 0.1 | 2.8 | 22.6
COc1ccccc1/C=C(/CC(=O)NCc1ccc2c(c1)OCO2)c1nc2ccccc2s1 | 54.6* | -0.1 | -3.7 | 0.9
Cc1ccc(CCNC(=O)CN2C(=O)COc3ccccc32)cc1 | 67.0* | . | -1.3 | 22.6

Source: PubChem
